ChEMBL document CHEMBL4610116, “Salicylanilide Analog Minimizes Relapse of Clostridioides difficile Infection in Mice” (J Med Chem, 2020)
Active and inactive are the calls of the source. The rule behind the calls is not given here.

What was measured:
[1] = Cytotoxicity in HEK293T/17 cells assessed as reduction in cell viability incubated for 16 hrs by MTS assay; type: cell-based; settings: human
Method in brief: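 HEK 293T/17 cells seeded at 2 × 10⁴ per well in DMEM and allowed to adhere 24 h at 37°C, 5% CO₂. Exposed to 0.020–40 µM compound in DMEM for 16 h, then MTS read-out after 1 h at 37°C. Normalized to untreated cells and to 0.2 mM digitonin; duplicates.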

[2] = Tmax in cefoperazone-treated C57Bl/6J mouse at 1 mg/kg, po dosed each day for 5 days by LC/MS-SRM analysis; type: ADME, organism-based; settings: in vivo
Method in brief: (§1)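 C57Bl/6J mice pre-treated with cefoperazone 0.5 mg/mL in drinking water for 10 days, then a 2-day washout. Oral dose of 1 mg/kg given daily for 5 days. Bled at 5, 10, 30 min and 1, 2, 4, 10, 24 h after dosing on the first and final days; n = 3 per time point. Plasma mixed with 2 volumes acetonitrile containing internal standard, centrifuged, supernatant analysed by LC/MS-SRM.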

[3] = AUC in non-antibioticc-treated C57Bl/6J mouse at 0.3 mg/kg, iv and measured after 5 mins to 24 hrs by LC/MS-SRM analysis; type: ADME, organism-based; set-up: time upper 24 hr, time lower 0.083 hr, dose 0.3 mg/kg, route intravenous; settings: in vivo
Method in brief: (§2)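 Non-antibiotic-treated C57Bl/6J mice given a single i.v. dose of 0.3 mg/kg; n = 3 per time point. Bled at 5, 10, 30 min and 1, 2, 4, 8, 24 h. Plasma mixed with 2 volumes acetonitrile containing internal standard, centrifuged, supernatant quantified by LC/MS-SRM.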

Clostridioides difficile [4] = assay: (§3) Suppression of relapse of Clostridioides difficile 630 infection in cefoperazone-treated C57BL/6J mouse model of recurrent Clostridioides difficile 630 infection assessed as reduction in microbial load (total vegetative cells plus spores) in cecal content at 5 mg/kg, po for 5 days from day 4 to 9 after infection with spores measured on day day 14; type: functional, organism-based
Method in brief: (§4)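 Five-week-old C57BL/6J mice of both sexes given cefoperazone 0.5 mg/ml in drinking water for 5 days, then a 2-day washout. Oral challenge with C. difficile 630 spores on day 0. Oral gavage in 2-(hydroxypropyl)-cyclodextrin vehicle on days 4–9; n = 6 per group. Body weight recorded daily. Feces or cecal contents suspended 1:10 in PBS, serially diluted and plated on TCCFA, incubated anaerobically at 37°C for 24 h; results as CFU/g.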

[5] = Oral bioavailability in cefoperazone-treated C57Bl/6J mouse at 1 mg/kg dosed each day for 5 days by LC/MS-SRM analysis; type: ADME, organism-based; settings: in vivo
[6] = Half life in non-antibioticc-treated C57Bl/6J mouse at 0.3 mg/kg, iv and measured after 5 mins to 24 hrs by LC/MS-SRM analysis; type: ADME, organism-based; settings: in vivo; method in brief: as §2
[7] = AUC in cefoperazone-treated C57Bl/6J mouse at 1 mg/kg, po dosed each day for 5 days by LC/MS-SRM analysis; type: ADME, organism-based; settings: in vivo; method in brief: as §1
[8] = MRT in non-antibioticc-treated C57Bl/6J mouse at 0.3 mg/kg, iv and measured after 5 mins to 24 hrs by LC/MS-SRM analysis; type: ADME, organism-based; settings: in vivo; method in brief: as §2
Clostridioides difficile [9] = assay: as §3, with “spores)” for “spores) in cecal content”, “9” for “day 14”; type: functional, organism-based; method in brief: as §4
[10] = Cmax in cecum of cefoperazone-treated C57Bl/6J mouse at 1 mg/kg, po dosed each day for 5 days and measured at 4 hrs post last dose by LC/MS-SRM analysis; type: ADME, organism-based, Caecum; set-up: dose 1 mg/kg, route oral
Method in brief: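 Cefoperazone-pretreated mice (0.5 mg/mL in drinking water, 10 days; 2-day washout) dosed orally at 1 mg/kg daily for 5 days. On the final day, mice euthanized at 30 min, 4 h and 24 h post-dose and cecal contents collected. Samples homogenized in 4 volumes acetonitrile containing internal standard, centrifuged, supernatant analysed by LC/MS-SRM.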

**Q.** Which results are given for `O=C(Nc1cc(C(F)(F)F)c(Oc2ccc(Cl)cc2)c(C(F)(F)F)c1)c1cc(Cl)cc(Cl)c1O`?
**A.** Activity [1]: > 2.5 µM; Tmax [2]: 2 h; AUC [3]: 9.23 µM·h; Activity (Clostridioides difficile [4]): Active; bioavailability [5]: 76%; half-life [6]: 5 h; AUC at 120 h [7]: 23.2 µM·h; MRT [8]: 5.26 h; Activity (Clostridioides difficile [9]): Active; Cmax [10]: 50 µM
